Changes are numbered by the printed parent chain.
Legend:
Details in all cases: stereoisomer not certain
OR5H1 = tested on: T1, OR5H1
T1 sequence (whole entry): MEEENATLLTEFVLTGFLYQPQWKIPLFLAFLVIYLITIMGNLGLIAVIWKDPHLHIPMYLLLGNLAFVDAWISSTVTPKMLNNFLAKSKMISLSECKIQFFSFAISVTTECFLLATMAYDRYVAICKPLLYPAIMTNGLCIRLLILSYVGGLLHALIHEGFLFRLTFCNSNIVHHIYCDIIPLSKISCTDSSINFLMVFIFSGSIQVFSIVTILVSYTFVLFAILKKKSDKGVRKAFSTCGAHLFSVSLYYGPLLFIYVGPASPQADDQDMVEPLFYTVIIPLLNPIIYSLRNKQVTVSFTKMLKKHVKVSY
How it was run: (§1)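 Assay methods differ from source to source, frequently being transient luciferase assays in mammalian cell lines. For each receptor–molecule pair, the label responsive (active) applies when the original authors judged the measured signal statistically different from baseline, and non-responsive (inactive) applies otherwise.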

OR5H2 = tested on: T2, OR5H2
T2 sequence (whole entry): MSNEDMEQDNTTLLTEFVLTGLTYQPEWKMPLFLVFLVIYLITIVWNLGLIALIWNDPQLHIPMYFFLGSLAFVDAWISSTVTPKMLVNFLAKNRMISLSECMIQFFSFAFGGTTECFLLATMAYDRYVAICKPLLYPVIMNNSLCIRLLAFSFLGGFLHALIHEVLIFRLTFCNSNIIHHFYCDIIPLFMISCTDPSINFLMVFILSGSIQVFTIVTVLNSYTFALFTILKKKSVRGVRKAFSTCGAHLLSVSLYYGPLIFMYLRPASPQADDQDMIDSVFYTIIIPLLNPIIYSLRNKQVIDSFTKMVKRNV
How it was run: as §1

OR5H6 (Homo sapiens) = biological target: T3, OR5H6 (Homo sapiens) (UniProt Q8NGV6)
T3 sequence (whole entry): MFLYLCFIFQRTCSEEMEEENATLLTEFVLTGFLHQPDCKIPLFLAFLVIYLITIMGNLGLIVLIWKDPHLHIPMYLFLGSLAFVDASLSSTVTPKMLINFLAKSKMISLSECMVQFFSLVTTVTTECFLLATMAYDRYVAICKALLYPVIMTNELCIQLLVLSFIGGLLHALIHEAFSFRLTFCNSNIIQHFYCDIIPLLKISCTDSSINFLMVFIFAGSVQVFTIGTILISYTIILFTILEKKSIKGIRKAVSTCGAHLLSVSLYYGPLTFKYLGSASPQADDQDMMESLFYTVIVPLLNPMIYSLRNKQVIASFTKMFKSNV
How it was run: as §1

OR5I1 (Homo sapiens) = biological target: T4, OR5I1 (Homo sapiens) (UniProt Q13606)
T4 sequence (whole entry): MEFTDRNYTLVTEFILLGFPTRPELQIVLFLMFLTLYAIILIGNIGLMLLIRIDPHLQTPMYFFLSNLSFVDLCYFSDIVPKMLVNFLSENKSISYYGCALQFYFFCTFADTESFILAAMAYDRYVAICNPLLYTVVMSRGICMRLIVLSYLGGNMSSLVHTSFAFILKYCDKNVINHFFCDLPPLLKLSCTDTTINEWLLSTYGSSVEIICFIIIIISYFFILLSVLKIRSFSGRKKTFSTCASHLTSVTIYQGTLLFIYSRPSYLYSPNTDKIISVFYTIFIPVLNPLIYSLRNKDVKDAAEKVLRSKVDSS
How it was run: as §1

OR5J2 (Homo sapiens) = biological target: T5, OR5J2 (Homo sapiens) (UniProt Q8NH18)
T5 sequence (whole entry): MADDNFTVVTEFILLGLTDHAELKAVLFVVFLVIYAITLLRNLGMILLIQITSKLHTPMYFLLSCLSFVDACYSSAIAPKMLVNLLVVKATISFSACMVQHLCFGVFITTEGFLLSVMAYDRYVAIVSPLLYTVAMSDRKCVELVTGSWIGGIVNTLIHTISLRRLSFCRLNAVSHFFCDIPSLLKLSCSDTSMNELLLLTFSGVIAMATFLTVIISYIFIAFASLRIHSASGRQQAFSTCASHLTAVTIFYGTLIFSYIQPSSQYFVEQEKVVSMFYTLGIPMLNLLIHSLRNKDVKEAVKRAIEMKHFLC
How it was run: as §1

OR5K1 (Homo sapiens) = biological target: T6, OR5K1 (Homo sapiens) (UniProt Q8NHB7)
T6 sequence (whole entry): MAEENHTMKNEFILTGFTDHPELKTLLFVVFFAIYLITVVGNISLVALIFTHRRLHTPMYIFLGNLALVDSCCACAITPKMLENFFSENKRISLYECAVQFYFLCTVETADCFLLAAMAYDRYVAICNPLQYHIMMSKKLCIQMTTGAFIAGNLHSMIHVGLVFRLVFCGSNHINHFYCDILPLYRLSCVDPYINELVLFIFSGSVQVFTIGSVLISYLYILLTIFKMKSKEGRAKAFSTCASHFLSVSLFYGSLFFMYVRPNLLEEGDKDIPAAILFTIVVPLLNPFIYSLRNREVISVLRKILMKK
How it was run: as §1

OR5K2 (Homo sapiens) = biological target: T7, OR5K2 (Homo sapiens) (UniProt Q8NHB8)
T7 sequence (whole entry): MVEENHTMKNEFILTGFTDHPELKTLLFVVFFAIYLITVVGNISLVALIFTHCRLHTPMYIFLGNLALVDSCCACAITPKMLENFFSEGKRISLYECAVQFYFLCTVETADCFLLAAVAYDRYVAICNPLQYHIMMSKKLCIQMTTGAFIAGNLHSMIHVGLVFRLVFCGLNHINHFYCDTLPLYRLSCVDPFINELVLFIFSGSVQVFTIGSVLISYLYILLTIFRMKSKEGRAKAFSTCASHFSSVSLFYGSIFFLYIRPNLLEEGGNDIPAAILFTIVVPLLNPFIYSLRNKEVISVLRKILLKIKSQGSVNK
How it was run: as §1

OR5K2 L197M = tested on: T8, OR5K2 L197M
T8 sequence (whole entry): T7 sequence (whole entry) with L197M
How it was run: as §1

## CC1=NC(C)C(C)S1 (stereo not given)
OR5H1
  odorant receptor agonist call: inactive
OR5H2
  odorant receptor agonist call: inactive
OR5H6 (Homo sapiens)
  odorant receptor agonist call: inactive
OR5I1 (Homo sapiens)
  odorant receptor agonist call: inactive
OR5J2 (Homo sapiens)
  odorant receptor agonist call: inactive
OR5K1 (Homo sapiens)
  odorant receptor agonist call: active
OR5K2 (Homo sapiens)
  odorant receptor agonist call: inactive
OR5K2 L197M
  odorant receptor agonist call: inactive

## CCCSSSCCC
OR5K1 (Homo sapiens)
  odorant receptor agonist call: inactive

## CCCCCC(S)C(C)CO (stereo not given)
OR5H2
  odorant receptor agonist call: inactive
OR5H6 (Homo sapiens)
  odorant receptor agonist call: inactive
OR5J2 (Homo sapiens)
  odorant receptor agonist call: inactive
OR5K1 (Homo sapiens)
  odorant receptor agonist call: inactive
OR5K2 (Homo sapiens)
  odorant receptor agonist call: inactive

## CCCCC(S)C(C)CO (stereo not given)
OR5H2
  odorant receptor agonist call: inactive
OR5H6 (Homo sapiens)
  odorant receptor agonist call: inactive
OR5J2 (Homo sapiens)
  odorant receptor agonist call: inactive
OR5K1 (Homo sapiens)
  odorant receptor agonist call: inactive
OR5K2 (Homo sapiens)
  odorant receptor agonist call: inactive

## CCC1OC(=O)C(O)=C1C (stereo not given)
OR5H1
  odorant receptor agonist call: inactive
OR5H2
  odorant receptor agonist call: inactive
OR5H6 (Homo sapiens)
  odorant receptor agonist call: inactive
OR5I1 (Homo sapiens)
  odorant receptor agonist call: inactive
OR5J2 (Homo sapiens)
  odorant receptor agonist call: inactive
OR5K1 (Homo sapiens)
  odorant receptor agonist call: inactive
OR5K2 (Homo sapiens)
  odorant receptor agonist call: inactive
OR5K2 L197M
  odorant receptor agonist call: inactive

## CCC(S)C(C)CO (stereo not given)
OR5H2
  odorant receptor agonist call: inactive
OR5H6 (Homo sapiens)
  odorant receptor agonist call: inactive
OR5J2 (Homo sapiens)
  odorant receptor agonist call: inactive
OR5K1 (Homo sapiens)
  odorant receptor agonist call: inactive
OR5K2 (Homo sapiens)
  odorant receptor agonist call: inactive

## CCCCCCCCC=CC=O
OR5K1 (Homo sapiens)
  odorant receptor agonist call: inactive

## CCC=CCCC=O
OR5K1 (Homo sapiens)
  odorant receptor agonist call: inactive

## CCOC(=O)CC(C)C
OR5K1 (Homo sapiens)
  odorant receptor agonist call: inactive

## CCCC(S)CCO (stereo not given)
OR5K1 (Homo sapiens)
  odorant receptor agonist call: inactive

## CCCSSCCC
OR5K1 (Homo sapiens)
  odorant receptor agonist call: inactive

## CCC(=O)C(C)=O
OR5K1 (Homo sapiens)
  odorant receptor agonist call: inactive

## CCOC(C)=O
OR5K1 (Homo sapiens)
  odorant receptor agonist call: inactive

## C=Cc1cnccn1
OR5K1 (Homo sapiens)
  odorant receptor agonist call: active
OR5K2 (Homo sapiens)
  odorant receptor agonist call: inactive

## COc1nccnc1C(C)C
OR5K1 (Homo sapiens)
  odorant receptor agonist call: active
OR5K2 (Homo sapiens)
  odorant receptor agonist call: inactive

## CCCCCC(C)O (stereo not given)
OR5K1 (Homo sapiens)
  odorant receptor agonist call: inactive

## OCC=Cc1ccccc1
OR5K1 (Homo sapiens)
  odorant receptor agonist call: inactive

## Cc1cncc(C)n1
OR5K1 (Homo sapiens)
  odorant receptor agonist call: active
OR5K2 (Homo sapiens)
  odorant receptor agonist call: inactive

## CCCCC1CCC(=O)O1 (stereo not given)
OR5K1 (Homo sapiens)
  odorant receptor agonist call: inactive

## CC1CCc2nccnc21 (stereo not given)
OR5K1 (Homo sapiens)
  odorant receptor agonist call: active
OR5K2 (Homo sapiens)
  odorant receptor agonist call: inactive

## CC(=O)OCCC(C)C
OR5K1 (Homo sapiens)
  odorant receptor agonist call: inactive

## COC1=C(C)OC(C)C1=O (stereo not given)
OR5K1 (Homo sapiens)
  odorant receptor agonist call: active

## COc1cnccn1
OR5K1 (Homo sapiens)
  odorant receptor agonist call: active
OR5K2 (Homo sapiens)
  odorant receptor agonist call: inactive

## CCC(C)c1nccnc1OC (stereo not given)
OR5K1 (Homo sapiens)
  odorant receptor agonist call: active
OR5K2 (Homo sapiens)
  odorant receptor agonist call: inactive

## CCc1ncc(C)nc1CC
OR5K1 (Homo sapiens)
  odorant receptor agonist call: active
OR5K2 (Homo sapiens)
  odorant receptor agonist call: inactive

## Cc1cnc(C)cn1
OR5K1 (Homo sapiens)
  odorant receptor agonist call: active
OR5K2 (Homo sapiens)
  odorant receptor agonist call: inactive

## O=c1ccc2ccccc2o1
OR5K1 (Homo sapiens)
  odorant receptor agonist call: inactive

## CCc1nccnc1C
OR5K1 (Homo sapiens)
  odorant receptor agonist call: active
OR5K2 (Homo sapiens)
  odorant receptor agonist call: inactive

## Cc1nccnc1C
OR5K1 (Homo sapiens)
  odorant receptor agonist call: active
OR5K2 (Homo sapiens)
  odorant receptor agonist call: inactive

## CCc1nccnc1CC
OR5K1 (Homo sapiens)
  odorant receptor agonist call: active
OR5K2 (Homo sapiens)
  odorant receptor agonist call: inactive

## CCCCCCCC1CCCC(=O)O1 (stereo not given)
OR5K1 (Homo sapiens)
  odorant receptor agonist call: inactive

## CCC(C)C=O (stereo not given)
OR5K1 (Homo sapiens)
  odorant receptor agonist call: inactive

## CCc1nccnc1C(C)=O
OR5K1 (Homo sapiens)
  odorant receptor agonist call: active
OR5K2 (Homo sapiens)
  odorant receptor agonist call: inactive

## Cc1cnccn1
OR5K1 (Homo sapiens)
  odorant receptor agonist call: active
OR5K2 (Homo sapiens)
  odorant receptor agonist call: inactive

## CCCCCCCCC1CCC(=O)O1 (stereo not given)
OR5K1 (Homo sapiens)
  odorant receptor agonist call: inactive

## CCCc1ccc(O)c(OC)c1
OR5K1 (Homo sapiens)
  odorant receptor agonist call: inactive

## CC=Cc1ccc(OC)cc1
OR5K1 (Homo sapiens)
  odorant receptor agonist call: inactive

## COc1nccnc1CC(C)C
OR5K1 (Homo sapiens)
  odorant receptor agonist call: active
OR5K2 (Homo sapiens)
  odorant receptor agonist call: inactive

## CCC=O
OR5K1 (Homo sapiens)
  odorant receptor agonist call: inactive

## CC(C)=CCCC(C)=CCO
OR5K1 (Homo sapiens)
  odorant receptor agonist call: inactive

## CCCCCCCC1CCC(=O)O1 (stereo not given)
OR5K1 (Homo sapiens)
  odorant receptor agonist call: inactive

## C=C1CCC2(C(C)C)CC12 (stereo not given)
OR5K1 (Homo sapiens)
  odorant receptor agonist call: inactive

## OCCc1ccccc1
OR5K1 (Homo sapiens)
  odorant receptor agonist call: inactive

## CCc1nccnc1OC
OR5K1 (Homo sapiens)
  odorant receptor agonist call: active
OR5K2 (Homo sapiens)
  odorant receptor agonist call: inactive

## CC(=O)c1cnccn1
OR5K1 (Homo sapiens)
  odorant receptor agonist call: active
OR5K2 (Homo sapiens)
  odorant receptor agonist call: inactive

## CC(=O)c1nccnc1C
OR5K1 (Homo sapiens)
  odorant receptor agonist call: active
OR5K2 (Homo sapiens)
  odorant receptor agonist call: inactive

## CSC
OR5K1 (Homo sapiens)
  odorant receptor agonist call: inactive

## C=CC(=O)CC=CCC
OR5K1 (Homo sapiens)
  odorant receptor agonist call: inactive

## C=C1CCC2CC1C2(C)C (stereo not given)
OR5K1 (Homo sapiens)
  odorant receptor agonist call: inactive

## CSSc1ccoc1C
OR5K1 (Homo sapiens)
  odorant receptor agonist call: inactive

## CC(=O)c1ccc(C)cc1
OR5K1 (Homo sapiens)
  odorant receptor agonist call: inactive

## O=C(O)CCc1ccccc1
OR5K1 (Homo sapiens)
  odorant receptor agonist call: inactive

Source: the M2OR odorant receptor database
